Results gathered from unrelated publications.
Protocols differ between the studies behind these lines.
Target: Cyclin-dependent kinase 8 (CDK8, Homo sapiens, UniProt P49336)
Concentration: 1 µM

`c1cnn2ncc(-c3ccnc(N4CCC45COC5)n3)c2c1` gave a remaining binding of 100% (binding).
The remaining binding of `N#CC1(c2ccccn2)CCN(Cc2cc(C(=O)N3CCCC3)c(=O)n3ccccc23)CC1` is reported as 100% (cell-free assay; competition with immobilised ligand).
The remaining binding of `Cc1cnc(Nc2ccc(C(=O)N3CCC(N4CCCC4)CC3)cc2)nc1-c1cc2ccccc2s1` is reported as 89% (binding; competition with immobilised ligand).
`C[C@H](NC(=O)c1cnc2n1[C@](C)(Cc1ccc(C#N)cc1)C(=O)N2c1cc(Cl)c(F)c(Cl)c1)C(=O)NC1(c2ccccn2)CC1` has a remaining binding of 100% (cell-free assay; competition with immobilised ligand).
The remaining binding of `N[C@H]1CCN(c2nccc(-c3cnn4ncccc34)n2)C1` is reported as 100% (binding).
`CC1=C(C#N)C(c2ccc3c(c2)c(NC(=O)c2ccccc2C)nn3C)C(C#N)=C(C)N1` has a remaining binding of 97% (cell-free assay; competition with immobilised ligand).
With `COc1cnc(Nc2cccc(S(N)(=O)=O)c2)nc1N1CCN(c2ccccc2)CC1` the remaining binding was 95% (binding; competition with immobilised ligand).
For `F[C@@H]1CCN(c2nccc(-c3cnn4ncccc34)n2)C1`, the remaining binding was 100% (binding).
For `CCN1CCN(Cc2ccc(C(=O)Nc3ccc(C)c(Oc4ccc5c(c4)CC(=O)N5)c3)cc2C(F)(F)F)CC1`, the remaining binding was 67% (binding; competition with immobilised ligand).
The remaining binding of `O=C1NC(c2ccccn2)Sc2ccccc21` (centres unmarked) is reported as 78% (cell-free assay; competition with immobilised ligand).
`COc1cnc(Nc2cccc(S(N)(=O)=O)c2)nc1N1CCN(c2ccccc2)C(=O)C1` gave a remaining binding of 93% (binding; competition with immobilised ligand).
The remaining binding of `CCOCCn1cc(C(=O)Nc2ccc(-n3nc(-c4cccnc4)cc3C(F)(F)F)cn2)ccc1=O` is reported as 100% (cell-free assay; competition with immobilised ligand).
`O=C(NCC1CCOCC1)c1n[nH]cc1NC(=O)c1c(F)cccc1F` has a remaining binding of 100% (binding; competition with immobilised ligand).
With `O=C(c1ccc(Nc2ncc(Cl)c(-c3ccc(Cl)s3)n2)cc1)N1CCC(N2CCCC2)CC1` the remaining binding was 100% (binding; competition with immobilised ligand).
`C[C@@H]1CCN(c2nccc(-c3cnn4ncccc34)n2)C1` gave a remaining binding of 51% (binding).
`CC(=O)C1=C(C)N(c2cccc(C(F)(F)F)c2)C(=O)N[C@@H]1c1ccc(C#N)nc1` gave a remaining binding of 65.3% (cell-free assay; competition with immobilised ligand).
For `CC1CCCN1c1nccc(-c2cnn3ncccc23)n1` (centres unmarked), the remaining binding was 100% (binding).
The remaining binding of `O=C(c1ccc(Nc2nccc(-c3cc4ccccc4s3)n2)cc1)N1CCC(N2CCCC2)CC1` is reported as 91% (binding; competition with immobilised ligand).
With `CN(c1nccc(-c2cnn3ncccc23)n1)C1CC1` the remaining binding was 100% (binding).
`Nc1ncc2c(n1)-c1c([nH]c3ccc(C#CC4CC4)cc13)CCCC2` gave a remaining binding of 100% (binding; competition with immobilised ligand).
